In ChEMBL document CHEMBL1123437, “Isozyme-specific enzyme inhibitors. 12. C- and N-methylmethionines as substrates and inhibitors of methionine adenosyltransferases of normal and hepatoma rat tissues” (J Med Chem, 1986):
Values joined by “and” are separate entries in the source; they are usually repeats but may differ in a detail not shown here. Equal entries are not always repeated.

Legend:
[1] = biological target: S-adenosylmethionine synthase isoform type-2 (Rattus norvegicus) (UniProt P18298); test: Substrate activity of compound (4 mM) measured as the rate of conversion of [C14]-ATP to [C14]-Adomet in relation to KM value of methionine with rat Methionine adenosyltransferase II
Procedure, shortened: (§1)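 Kinetics with 0.4 mM [14C]ATP and 1.72 × 10^-6 units M-2 (kidney) or 1.58 × 10^-6 units M-T (hepatoma), 60 min, 37 °C, pH 8.2. Product resolved by paper electrophoresis and counted. KM and Vmax from linear double-reciprocal plots. Vmax expressed relative to L-Met = 100; reported as the relative Vmax/KM ratio.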
Target sequence in this assay (P18298 whole entry, canonical isoform): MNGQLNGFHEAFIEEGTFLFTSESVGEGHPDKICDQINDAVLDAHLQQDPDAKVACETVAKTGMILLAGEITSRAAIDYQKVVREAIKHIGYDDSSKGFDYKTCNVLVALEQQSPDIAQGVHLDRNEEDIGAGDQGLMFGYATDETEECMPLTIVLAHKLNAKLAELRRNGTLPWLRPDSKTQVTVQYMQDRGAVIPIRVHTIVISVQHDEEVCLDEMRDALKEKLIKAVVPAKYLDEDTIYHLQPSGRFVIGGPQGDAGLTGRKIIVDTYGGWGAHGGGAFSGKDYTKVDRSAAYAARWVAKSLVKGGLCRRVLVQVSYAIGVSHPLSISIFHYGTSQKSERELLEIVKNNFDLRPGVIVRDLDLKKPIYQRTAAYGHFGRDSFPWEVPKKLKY

[2] = biological target: S-adenosylmethionine synthase isoform type-2 (Rattus norvegicus) (UniProt P18298); test: Compound (3 mM) was tested for the inhibition of conversion of [14C]methionine to [14C]AdoMet by rat Methionine adenosyltransferase II
Procedure, shortened: (§2)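 Radiometric [14C]Met→[14C]AdoMet assay with partially purified rat MAT (M-2 from kidney, 8.6 × 10^-6 units; M-T from Novikoff hepatoma, 7.9 × 10^-6 units). Derivative at 3 mM, 2 mM MgATP, pH 8.2 Tris/KCl/MgCl2/DTT buffer, 37 °C, 10 min. Acid-stopped; supernatant counted on phosphocellulose discs. No-ATP incubations served as controls.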
Target sequence in this assay (P18298 whole entry, canonical isoform): as above

[3] = biological target: T1, S-adenosylmethionine synthetase (MAT 1 and MAT 2) (Rattus norvegicus) (UniProt P13444+P18298); test: Compound (3 mM) was tested for the inhibition of conversion of [14C]methionine to [14C]-AdoMet by M-T (hepatoma tissue) of rat methionine adenosyltransferase; format: protein assay; procedure, shortened: as §2
[4] = biological target: T1, S-adenosylmethionine synthetase (MAT 1 and MAT 2) (Rattus norvegicus); test: Substrate activity as rate of conversion of [C14]-ATP to [C14]-Adomet in relation to KM value of methionine with M-T of rat methionine adenosyltransferase; format: protein assay; procedure, shortened: as §1
[5] = biological target: S-adenosylmethionine synthase isoform type-2 (Rattus norvegicus) (UniProt P18298); test: Compound (3 mM) was tested for the inhibition of conversion of [14C]methionine to [14C]AdoMet by M-2 (normal tissue) of rat methionine Adenosyltransferase; procedure, shortened: as §2
Target sequence in this assay (P18298 whole entry, canonical isoform): as above

[6] = biological target: T1, S-adenosylmethionine synthetase (MAT 1 and MAT 2) (Rattus norvegicus); test: Compound (3 mM) was tested for the inhibition of conversion of [14C]methionine to [14C]AdoMet by M-T (hepatoma tissue) of methionine adenosyltransferase; format: protein assay; procedure, shortened: as §2
CSCC(C)C(N)C(=O)O [7] = test: (§3) Substrate activity with […] form of rat methionine Adenosyltransferase; format: protein assay
CSCC[C@H](N)C(=O)O [8] = test: as §3; format: protein assay
CSCC[C@](C)(N)C(=O)O = test: (§4) Substrate activity with […] (M-T) form of rat methionine adenosyltransferase; format: protein assay
CSC[C@@H](C)C(N)C(=O)O = test: as §4; format: protein assay
[9] = biological target: T1, S-adenosylmethionine synthetase (MAT 1 and MAT 2) (Rattus norvegicus); test: […](M-T) of rat methionine adenosyl transferase; format: protein assay
Procedure, shortened: (§5)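 KM from linear double-reciprocal plots of velocity vs derivative concentration. Conditions: 0.4 mM [14C]ATP, 1.72 × 10^-6 units M-2 (rat kidney) or 1.58 × 10^-6 units M-T (Novikoff hepatoma), 60 min, 37 °C, Tris pH 8.2 with KCl/MgCl2/DTT. [14C]AdoMet derivative separated by paper electrophoresis and counted.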

[10] = biological target: T1, S-adenosylmethionine synthetase (MAT 1 and MAT 2) (Rattus norvegicus); test: Substrate activity of compound (4 mM) measured as the rate of conversion of [C14]-ATP to [C14]-Adomet in relation to KM value of methionine with M-T of rat MAT; format: protein assay; procedure, shortened: as §1
[11] = biological target: T1, S-adenosylmethionine synthetase (MAT 1 and MAT 2) (Rattus norvegicus); test: Compound (3 mM) was tested for the inhibition of conversion of [14C]methionine to [14C]-AdoMet by M-T (hepatoma tissue) of rat methionine Adenosyltransferase; format: protein assay; procedure, shortened: as §2
[12] = Ratio of relative Vmax of normal tissue (M-2) form of rat methionine Adenosyltransferase to that of KM of normal tissue(M-2)form of rat methionine Adenosyltransferase; procedure, shortened: as §1
[13] = Ratio of Vmax of […] form of rat methionine Adenosyltransferase to that of KM of […] of rat methionine Adenosyltransferase; procedure, shortened: as §1
CSC(C)C[C@@H](N)C(=O)O = test: (§6) Substrate activity with rat Methionine adenosyltransferase II
CSCC(C)C(N)C(=O)O [14] = test: as §6
CSCC[C@H](N)C(=O)O [15] = test: as §6
[16] = tested on: CS[C@H](C)C[C@H](N)C(=O)O; test: as §6
[17] = biological target: S-adenosylmethionine synthase isoform type-2 (Rattus norvegicus) (UniProt P18298); test: Substrate activity with normal tissue form of rat Methionine adenosyltransferase II
Target sequence in this assay (P18298 whole entry, looked up, canonical isoform): as the sequence (P18298 whole entry, canonical isoform) above

[18] = biological target: T1, S-adenosylmethionine synthetase (MAT 1 and MAT 2) (Rattus norvegicus); test: Substrate activity with […](M-Tform of rat methionine adenosyltransferase; format: protein assay; settings: concentration not given here
Procedure, shortened: (§7)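 Derivative at 4 mM with [14C]ATP and 1.6 × 10^-5 units rat MAT, 1 h at 37 °C. [14C]AdoMet derivative separated by paper electrophoresis (pH 5.0 acetate) and counted. Result given as cpm per 10 µL above a control lacking the derivative. At least twice control counts scored as substrate activity.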

[19] = biological target: S-adenosylmethionine synthase isoform type-2 (Rattus norvegicus) (UniProt P18298); test: Rate of conversion of [C14]-ATP to [C14]-Adomet in relation to KM value of methionine with Methionine adenosyltransferase II; procedure, shortened: as §1
Target sequence in this assay (P18298 whole entry, canonical isoform): as above

[20] = biological target: S-adenosylmethionine synthase isoform type-2 (Rattus norvegicus) (UniProt P18298); test: as §6; settings: concentration not given here; procedure, shortened: as §7
Target sequence in this assay (P18298 whole entry, canonical isoform): as above

[21] = biological target: T1, S-adenosylmethionine synthetase (MAT 1 and MAT 2) (Rattus norvegicus); test: Rate of conversion of [C14]-ATP to [C14]-Adomet in relation to KM value of methionine with methionine adenosyltransferase; format: protein assay; procedure, shortened: as §1
[22] = biological target: S-adenosylmethionine synthase isoform type-2 (Rattus norvegicus) (UniProt P18298); test: Substrate activity of compound (4 mM) measured as the rate of conversion of [C14]-ATP to [C14]-Adomet in relation to KM value of methionine rat Methionine adenosyltransferase II; procedure, shortened: as §1
Target sequence in this assay (P18298 whole entry, canonical isoform): as above

[23] = biological target: T1, S-adenosylmethionine synthetase (MAT 1 and MAT 2) (Rattus norvegicus); test: Substrate level that produces half the maximal velocity(M-T) of rat methionine adenosyltransferase; format: protein assay; procedure, shortened: as §5
[24] = biological target: T1, S-adenosylmethionine synthetase (MAT 1 and MAT 2) (Rattus norvegicus); test: Substrate level that produces half the maximal velocity(M-2) of rat methionine adenosyltransferase; format: protein assay; procedure, shortened: as §5
[25] = biological target: S-adenosylmethionine synthase isoform type-2 (Rattus norvegicus) (UniProt P18298); test: Substrate activity of compound (4 mM) measured as the rate of conversion of [C14]-ATP to [C14]-Adomet in relation to KM value of methionine of rat Methionine adenosyltransferase II; procedure, shortened: as §1
[26] = biological target: T1, S-adenosylmethionine synthetase (MAT 1 and MAT 2) (Rattus norvegicus); test: Substrate level that produces half the maximal velocity(M-2) of rat methionine adenosyl transferase; format: protein assay; procedure, shortened: as §5

S-adenosylmethionine synthase isoform type-2 (Rattus norvegicus), P18298, sequence (P18298 whole entry, canonical isoform): as above
S-adenosylmethionine synthetase (MAT 1 and MAT 2) (Rattus norvegicus) (from UniProt P13444+P18298), sequence (P18298 whole entry, looked up): as the sequence (P18298 whole entry, canonical isoform) above
S-adenosylmethionine synthetase (MAT 1 and MAT 2) (Rattus norvegicus) (from UniProt P13444+P18298), sequence (P13444 whole entry, looked up): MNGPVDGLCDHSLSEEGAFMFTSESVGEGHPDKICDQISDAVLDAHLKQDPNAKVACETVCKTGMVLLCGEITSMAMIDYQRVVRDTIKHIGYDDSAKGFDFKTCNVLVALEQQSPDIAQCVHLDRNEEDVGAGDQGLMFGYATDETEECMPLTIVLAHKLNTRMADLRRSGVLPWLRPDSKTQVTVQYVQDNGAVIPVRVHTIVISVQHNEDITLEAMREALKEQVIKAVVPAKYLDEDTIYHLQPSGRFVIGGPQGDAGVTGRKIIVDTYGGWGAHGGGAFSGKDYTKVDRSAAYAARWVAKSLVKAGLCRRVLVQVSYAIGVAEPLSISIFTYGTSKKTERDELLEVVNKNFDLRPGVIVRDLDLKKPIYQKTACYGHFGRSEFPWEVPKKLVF

CN[C@@H](CCSC)C(=O)O
Substrate activity [1]: -9 c.p.m.
inhibition [2]: 2.9%
inhibition [3]: 0%
Substrate activity [4]: 36 c.p.m.

CS[C@@H](C)C[C@@H](N)C(=O)O
Substrate activity [1]: 30 c.p.m.
inhibition [3]: 14%
inhibition [5]: 9.7%
Substrate activity [4]: 173 c.p.m.

CSCC[C@@](C)(N)C(=O)O
inhibition [6]: 3.7%
Substrate activity [1]: 41 c.p.m.
inhibition [5]: 4.8%
Substrate activity [4]: 40 c.p.m.

S-adenosylmethionine synthetase (MAT 1 and MAT 2) (Rattus norvegicus) (from UniProt P13444+P18298)
Km (CSCC(C)C(N)C(=O)O [7]): 1400 µM
Km (CSCC[C@H](N)C(=O)O [8]): 15.6 µM
Km (CSCC[C@](C)(N)C(=O)O): 21 mM
Km (CSC[C@@H](C)C(N)C(=O)O): 20 mM

CSCC(C)C(N)C(=O)O (stereo not drawn)
Relative Vmax [9]: 27 and 12
Substrate activity [10]: 701 c.p.m.
inhibition [11]: 65%
Substrate activity [1]: 838 c.p.m.
Ratio [12]: 4.4
Ratio [13]: 8.6
inhibition [5]: 68%

CSCC[C@H](N)C(=O)O
Relative Vmax [9]: 100
Ratio [12]: 20000
Ratio [13]: 6400

CCCCN[C@@H](CCSC)C(=O)O
inhibition [6]: 0%
Substrate activity [1]: -15 c.p.m.
inhibition [2]: 0%
Substrate activity [4]: 13 c.p.m.

S-adenosylmethionine synthase isoform type-2 (Rattus norvegicus), P18298
Km (CSC(C)C[C@@H](N)C(=O)O): 10 mM
Km (CSCC(C)C(N)C(=O)O [14]): 6.1 mM
Km (CSCC[C@H](N)C(=O)O [15]): 5 µM
Km [16]: 14 mM
Km [17]: 29 mM

CNCCC(N)C(=O)O (stereo not drawn)
inhibition [18]: 0%
Substrate activity [19]: 37 cpm
inhibition [20]: 6.6%
Substrate activity [21]: 33 cpm

CSCC[C@](C)(N)C(=O)O
Substrate activity [22]: 49 c.p.m.
inhibition [2]: 15%
Relative Vmax [23]: 27
Ratio [13]: 1.3
inhibition [3]: 11%
Substrate activity [4]: 241 c.p.m.

CS[C@H](C)C[C@H](N)C(=O)O
Substrate activity [1]: 506 c.p.m.
inhibition [2]: 24%
Relative Vmax [24]: 27
Ratio [12]: 1.9
inhibition [3]: 15%
Substrate activity [4]: 731 c.p.m.

CSC(C)C[C@@H](N)C(=O)O (stereo partly drawn)
Substrate activity [1]: 624 c.p.m.
inhibition [2]: 29%
Relative Vmax [24]: 26
Ratio [12]: 2.6
inhibition [3]: 24%
Substrate activity [4]: 272 c.p.m.

CSC[C@@H](C)C(N)C(=O)O (stereo partly drawn)
Substrate activity [25]: 38 c.p.m.
inhibition [2]: 15%
Relative Vmax [23]: 37
Ratio [13]: 1.8
inhibition [3]: 8.7%
Substrate activity [4]: 348 c.p.m.

CSC[C@@H](C)[C@H](N)C(=O)O
Substrate activity [1]: -10 c.p.m.
inhibition [2]: 17%
inhibition [3]: 6.6%
Substrate activity [4]: 191 c.p.m.

CSC[C@@H](C)[C@@H](N)C(=O)O
Substrate activity [1]: 333 c.p.m.
inhibition [2]: 21%
Relative Vmax [26]: 26
Ratio [12]: 0.9
inhibition [3]: 15%
Substrate activity [4]: 381 c.p.m.
